High-throughput results deposited in PubChem by several laboratories.
STAT3 activator = increases IL-6 driven STAT3 reporter signal; U3A cells, IL-6 STAT3-luciferase reporter, luminescence; 100% = signal with IL-6 EC80 alone; activation (% of control), % at 5.6 µM; hit rate 0.91% among 190,000;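 active = activation above the screen-wide mean of compound activation plus 3 SD, cut at about 130% in these data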;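 note: 0% = background luminescence of wells with medium and substrate only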
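Material: STAT3-luciferase reporter U3A cells; Probe or stimulus: IL-6 (33 ng/mL); Incubation: compound pre-incubation 1 h before IL-6, then 6 h stimulation at 37 °C; Technique: luminescence from STAT3-driven luciferase reporter; Evaluation: % activation versus median of IL-6-stimulated wells; Controls: IL-6-only high control.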
STAT1 act = increases IFN-gamma driven STAT1 reporter signal. AID 932. hit rate 2.6% among 200,000. NIH 3T3 STAT1-luciferase reporter, luminescence; 100% = IFN-gamma alone, no compound. activation (% of control), % at 5.5 µM;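 active = activation above the screen-wide mean activation plus 3 SD, cut at about 130% in these data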;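 note: raw ratio to IFN-gamma control signal so 100% means no change and 0% no light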
NF-kB expr up = raises NF-kB expression in human neuronal cells; NF-kB reporter expression; hits give high values; fold change at 12.5 µM; hit rate 1.6% among 190,000; AID 1239; in the data active = fold change above about 3.3
STAT3 blocker = STAT3 signaling inhibition; inhibition, % at 5.5 µM; U3A cells, IL-6 STAT3-luciferase reporter, luminescence; host cell line lacks STAT1; hit rate 0.89% among 190,000;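 active = inhibition above the mean inhibition across all screened compounds plus 3 SD, cut at about 44% in these data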;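 note: 0% = DMSO only wells and 100% = 100 µM nifuroxazide control wells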
STAT1 blocker = inhibitors of IFN-gamma induced STAT1 signaling; NIH 3T3 STAT1-luciferase reporter, luminescence; hit rate 0.35% among 200,000; AID 920; inhibition, % at 5.5 µM;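 active = inhibition above a set limit, the mean inhibition across all tested compounds plus 3 SD, cut at about 34% in these data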;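 note: 0% = IFN-gamma with DMSO and 100% = IFN-gamma with 300 µM nifuroxazide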
APP 5'UTR act = activates APP 5'UTR luciferase reporter; activation, % at 2 µM; SH-SY5Y APP 5'UTR luciferase reporter, luminescence; zero percent = DMSO vehicle wells; hit rate 1% among 190,000;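 active = activation above a set limit, based on mean plus 3 SD of controls, cut at about 140% in these data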
An asterisk follows results filed as active. Shown are actives, neighbours in structure and some others; about 4.9% of the full set was active somewhere.

For O=C(NCc1cccs1)c1cc(-c2ccccc2)on1 the results were STAT3 activator 105, STAT1 act 124, NF-kB expr up 2.9, STAT3 blocker -3, STAT1 blocker -26 and APP 5'UTR act 85.
For CC(C(=O)O)c1ccc(N2Cc3ccccc3C2=O)cc1 (configuration not stated) the results were STAT3 activator 76, STAT1 act 145*, NF-kB expr up 6.2*, STAT3 blocker 30, STAT1 blocker -49 and APP 5'UTR act 74.
`CN1C(N)=NC(=O)/C1=C/c1ccc(OC(F)(F)F)cc1` gave STAT3 activator 87, STAT1 act 110, NF-kB expr up 1.2, STAT3 blocker 21, STAT1 blocker -12 and APP 5'UTR act 1.
Screening O=C(NCCOC(=O)C1COc2ccccc2O1)c1cccnc1 (configuration not stated) returned STAT3 activator 103, STAT1 act 104, NF-kB expr up 1.1, STAT3 blocker 2, STAT1 blocker -5 and APP 5'UTR act 14.
Screening CC(=O)c1cccc(NC(=O)COC(=O)c2n[nH]c3ccccc23)c1 returned STAT3 activator 99, STAT1 act 96, NF-kB expr up 1.4, STAT3 blocker 3, STAT1 blocker 3 and APP 5'UTR act 0.
CC(=O)Nc1ccc(S(=O)(=O)Oc2cccc(N3C(=O)C4CC=CCC4C3=O)c2)cc1 (configuration not stated) was read as STAT3 activator 92, STAT1 act 93, NF-kB expr up 0.63, STAT3 blocker 10, STAT1 blocker 8 and APP 5'UTR act -18.
`O=C1c2cccc3cccc(c23)C(=O)N1CC1CCN(S(=O)(=O)c2ccc(F)cc2)CC1` gave STAT3 activator 103, STAT1 act 97, NF-kB expr up 0.97, STAT3 blocker -6, STAT1 blocker 3 and APP 5'UTR act 8.
For O=[N+]([O-])c1ccc(N/N=C/c2ccccc2)c(F)c1 the results were STAT3 activator 104, STAT1 act 145*, NF-kB expr up 2.3, STAT3 blocker -10, STAT1 blocker -50 and APP 5'UTR act 33.
Screening Cn1c(-c2ccccc2)cnc1SCc1nc2ccccc2c(=O)[nH]1 returned STAT3 activator 89, STAT1 act 134*, NF-kB expr up 1.8, STAT3 blocker 18, STAT1 blocker -37 and APP 5'UTR act 142*.
Cc1occc1-c1nnc(-c2cc([N+](=O)[O-])cc([N+](=O)[O-])c2)o1 was read as STAT3 activator 95, STAT1 act 100, NF-kB expr up 0.98, STAT3 blocker 8, STAT1 blocker -2 and APP 5'UTR act -5.
Screening O=C(/C=C/c1ccc(Cl)cc1Cl)c1nc2ccccc2[nH]1 returned STAT3 activator 94, STAT1 act 101, NF-kB expr up 1.2, STAT3 blocker 13, STAT1 blocker -1 and APP 5'UTR act 6.
Screening CC(C)C(C(=O)Nc1ccc(S(N)(=O)=O)cc1)N1C(=O)c2ccccc2C1=O (configuration not stated) returned STAT3 activator 92, STAT1 act 96, NF-kB expr up 1.2, STAT3 blocker 14, STAT1 blocker 1 and APP 5'UTR act -4.
CC(=O)Nc1ccc(N=Cc2c(O)c(C(=O)Nc3ccccc3)cc3ccccc23)cc1 was read as STAT3 activator 145*, STAT1 act 89, NF-kB expr up 1.1, STAT3 blocker -46, STAT1 blocker 11 and APP 5'UTR act 7.
`CCOC(=O)c1cc(C(=O)Nc2cccc(C)c2)nn1C` gave STAT3 activator 103, STAT1 act 135*, NF-kB expr up 6.8*, STAT3 blocker -2, STAT1 blocker -40 and APP 5'UTR act 130.
CC(C)c1ccc(OCc2cccc(C(=O)N/N=C/c3cccnc3)c2)cc1 was read as STAT3 activator 53, STAT1 act 66, NF-kB expr up 2, STAT3 blocker 57*, STAT1 blocker 36* and APP 5'UTR act 103.
Screening COc1ccccc1C(=O)NNC(=O)c1ccccc1F returned STAT3 activator 133, STAT1 act 138*, NF-kB expr up 2.1, STAT3 blocker -42, STAT1 blocker -43 and APP 5'UTR act 60.
For Cc1ccccc1-c1cc(-c2ccccc2O)n[nH]1 the results were STAT3 activator 126, STAT1 act 99, NF-kB expr up 7.7*, STAT3 blocker -28, STAT1 blocker 1 and APP 5'UTR act 158*.
Screening C=CCn1c(N)c(C(=O)Nc2ccccc2OC)sc1=S returned STAT3 activator 105, STAT1 act 99, NF-kB expr up 0.85, STAT3 blocker -1, STAT1 blocker 1 and APP 5'UTR act -3.
`CCCn1c(C)cc(C(=O)Cn2nnc3ccccc3c2=O)c1C` gave STAT3 activator 90, STAT1 act 126, NF-kB expr up 4.7*, STAT3 blocker 14, STAT1 blocker -28 and APP 5'UTR act 159*.
CCOC(=O)Nc1nc(-c2ccccc2)c(C(=O)c2ccccc2)s1 was read as STAT3 activator 107, STAT1 act 102, NF-kB expr up 3.6*, STAT3 blocker -11, STAT1 blocker -2 and APP 5'UTR act -94.
Screening CC(=O)c1ccc(NC(=O)Nc2ccccc2)cc1 returned STAT3 activator 75, STAT1 act 121, NF-kB expr up 3.6*, STAT3 blocker 35, STAT1 blocker -23 and APP 5'UTR act 138*.
`CCOc1ccc2nc(NC(=O)CSC3=NCCS3)sc2c1` gave STAT3 activator 80, STAT1 act 129*, NF-kB expr up 3.1, STAT3 blocker 25, STAT1 blocker -32 and APP 5'UTR act 46.
COc1ccc(N2CCN(C(=O)c3cc4c(-c5ccc(Cl)cc5)nn(C)c4s3)CC2)cc1 was read as STAT3 activator 133*, STAT1 act 90, NF-kB expr up 0.56, STAT3 blocker -30, STAT1 blocker 12 and APP 5'UTR act 2.
O=[N+]([O-])c1ccc(Cl)cc1CNc1ccc(F)c(F)c1 was read as STAT3 activator 101, STAT1 act 96, NF-kB expr up 0.99, STAT3 blocker -3, STAT1 blocker 5 and APP 5'UTR act 5.
Screening O=S(=O)(c1ccccc1)c1nc(-c2ccccc2)oc1N1CCCCC1 returned STAT3 activator 96, STAT1 act 98, NF-kB expr up 1.4, STAT3 blocker 11, STAT1 blocker 2 and APP 5'UTR act 0.
`Cc1ccc(C(=O)NC2CCCCCC2)cc1N1CCCC1=O` gave STAT3 activator 104, STAT1 act 98, NF-kB expr up 1.2, STAT3 blocker -3, STAT1 blocker 2 and APP 5'UTR act 5.
CC1=CC(=O)C=C(C)C1=NOS(=O)(=O)c1ccccc1 was read as STAT3 activator 103, STAT1 act 91, NF-kB expr up 4*, STAT3 blocker -2, STAT1 blocker 9 and APP 5'UTR act -80.
